Nine compounds from ChEMBL document CHEMBL1129954, “From peptide to non-peptide. 3. Atropisomeric GPIIbIIIa antagonists containing the 3,4-dihydro-1H-1,4-benzodiazepine-2,5-dione nucleus” (J Med Chem, 1997) can be followed below.

T1 sequence (P05106 27-788 limits assumed): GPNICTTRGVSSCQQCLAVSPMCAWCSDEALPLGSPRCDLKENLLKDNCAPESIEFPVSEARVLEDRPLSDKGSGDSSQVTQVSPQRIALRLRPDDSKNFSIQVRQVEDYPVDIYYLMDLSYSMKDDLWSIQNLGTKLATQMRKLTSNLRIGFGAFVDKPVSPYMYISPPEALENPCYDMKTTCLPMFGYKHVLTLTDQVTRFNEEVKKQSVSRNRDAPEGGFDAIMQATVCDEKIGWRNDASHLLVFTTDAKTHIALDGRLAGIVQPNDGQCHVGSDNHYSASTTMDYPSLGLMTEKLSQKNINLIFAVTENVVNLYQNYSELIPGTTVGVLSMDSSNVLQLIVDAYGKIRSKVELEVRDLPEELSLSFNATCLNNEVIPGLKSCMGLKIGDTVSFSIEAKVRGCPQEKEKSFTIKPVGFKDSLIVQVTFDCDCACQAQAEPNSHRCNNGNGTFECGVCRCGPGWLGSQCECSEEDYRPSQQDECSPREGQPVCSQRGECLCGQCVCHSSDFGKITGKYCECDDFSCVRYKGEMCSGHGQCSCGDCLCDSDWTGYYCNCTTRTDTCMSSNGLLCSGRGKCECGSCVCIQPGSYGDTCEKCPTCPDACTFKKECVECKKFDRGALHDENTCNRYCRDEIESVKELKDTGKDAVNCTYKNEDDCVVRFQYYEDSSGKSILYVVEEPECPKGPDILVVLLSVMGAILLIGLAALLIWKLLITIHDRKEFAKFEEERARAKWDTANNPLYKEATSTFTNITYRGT
T1 sequence (P08514 32-887 limits assumed): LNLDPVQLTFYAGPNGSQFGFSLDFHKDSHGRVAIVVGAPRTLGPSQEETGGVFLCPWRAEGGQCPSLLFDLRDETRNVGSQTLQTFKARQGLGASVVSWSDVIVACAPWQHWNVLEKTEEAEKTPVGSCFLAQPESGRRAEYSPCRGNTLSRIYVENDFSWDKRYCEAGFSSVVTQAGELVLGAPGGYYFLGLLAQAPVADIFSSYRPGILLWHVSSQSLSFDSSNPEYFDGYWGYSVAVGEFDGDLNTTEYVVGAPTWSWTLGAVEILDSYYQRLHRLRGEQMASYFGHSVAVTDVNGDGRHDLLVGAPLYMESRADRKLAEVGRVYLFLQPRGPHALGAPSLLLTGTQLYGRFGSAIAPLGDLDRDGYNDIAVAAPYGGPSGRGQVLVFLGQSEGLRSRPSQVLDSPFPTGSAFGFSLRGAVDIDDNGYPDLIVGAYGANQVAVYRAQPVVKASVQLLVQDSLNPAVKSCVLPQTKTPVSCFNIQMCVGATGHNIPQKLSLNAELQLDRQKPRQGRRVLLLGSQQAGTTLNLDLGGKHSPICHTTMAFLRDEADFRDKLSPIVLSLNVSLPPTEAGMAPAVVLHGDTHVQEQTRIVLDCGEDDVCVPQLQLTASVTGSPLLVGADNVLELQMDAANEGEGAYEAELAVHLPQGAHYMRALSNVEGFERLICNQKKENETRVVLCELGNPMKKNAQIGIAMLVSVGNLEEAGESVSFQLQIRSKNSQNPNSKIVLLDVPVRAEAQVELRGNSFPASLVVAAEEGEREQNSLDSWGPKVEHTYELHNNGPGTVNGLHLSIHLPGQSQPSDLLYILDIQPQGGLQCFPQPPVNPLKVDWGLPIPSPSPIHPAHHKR
T1 sequence (P08514 891-1039 limits assumed): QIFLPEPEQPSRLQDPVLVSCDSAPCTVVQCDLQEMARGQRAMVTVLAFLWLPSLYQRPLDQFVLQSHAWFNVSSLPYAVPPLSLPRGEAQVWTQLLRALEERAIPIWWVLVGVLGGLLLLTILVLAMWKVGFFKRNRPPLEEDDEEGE

The target of one assay is T1, Integrin alpha-IIb/beta-3 (Homo sapiens, UniProt P05106+P08514). Briefly: Binding affinity for soluble GPIIb/IIIa captured on fibrinogen coated microtiter plate. Format: protein-complex assay. In outline:
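Solid-phase ELISA measuring binding of soluble GPIIbIIIa to fibrinogen coated on a microtiter plate. Values are the average of at least 3 determinations.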
As to `C[C@@H](CC(=O)O)N1CC(=O)N(C(C)(C)C)c2c(Cl)cc(C#Cc3ccc(C(=N)N)cc3)cc2C1=O` (stereo in doubt; 10), the half-inhibitory concentration (IC50) – broadly, the concentration that gives 50% inhibition – turned out to be 140 nM. Turning to `C[C@@H](CC(=O)O)N1CC(=O)N(C(C)(C)C)c2c(Cl)cc(C#Cc3ccc(C(=N)N)cc3)cc2C1=O` (stereo in doubt; 9), the half-maximal inhibitory concentration (IC50) was 2 nM. Same read-out and setting: with `C[C@@H](CC(=O)O)N1CC(=O)N(C)c2ccc(C#Cc3ccc(C(=N)N)cc3)cc2C1=O` the figure was 5 nM.

Turning to `CN1C(=O)CN(CCC(=O)O)C(=O)c2cc(C#Cc3ccc(C(=N)N)cc3)ccc21`, the IC50 was found to be 11 nM.

Compound `C[C@H](CC(=O)O)N1CC(=O)N(C(C)(C)C)c2c(Cl)cc(C#Cc3ccc(C(=N)N)cc3)cc2C1=O` (stereo in doubt; 11) had an IC50 of 18 nM. `C[C@H](CC(=O)O)N1CC(=O)N(C)c2ccc(C#Cc3ccc(C(=N)N)cc3)cc2C1=O` came in with a concentration for half-maximal inhibition (IC50) of 60 nM. Still for that read-out and setting: with `C[C@H](CC(=O)O)N1CC(=O)N(C(C)(C)C)c2c(Cl)cc(C#Cc3ccc(C(=N)N)cc3)cc2C1=O` (stereo in doubt; 12) the figure was 65 nM; with `C[C@@H](CC(=O)O)N1CC(=O)N(C)c2c(Cl)cc(C#Cc3ccc(C(=N)N)cc3)cc2C1=O`, 7 nM.

The target in a further assay is T1, Integrin alpha-IIb/beta-3. Briefly: Binding affinity for soluble GPIIb/IIIa captured on fibrinogen coated microtiter plate; 1:3 mixture enriched in the slower eluting diastereoisomer. Format: protein-complex assay. In outline: (§1)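 Solid-phase ELISA measuring binding of soluble GPIIbIIIa to plate-coated fibrinogen. Tested as a diastereoisomer-enriched mixture, single determination (n = 1).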
Take `C[C@@H](CC(=O)O)N1CC(=O)N(C(C)(C)C)c2ccc(C#Cc3ccc(C(=N)N)cc3)cc2C1=O`: the IC50 was determined as 12 nM.

A further assay deals with T1, Integrin alpha-IIb/beta-3. Briefly: Binding affinity for soluble GPIIb/IIIa captured on fibrinogen coated microtiter plate; 3:1 mixture enriched in the faster eluting diastereoisomer. Format: protein-complex assay. In outline:
as §1
As to `C[C@@H](CC(=O)O)N1CC(=O)N(C(C)(C)C)c2ccc(C#Cc3ccc(C(=N)N)cc3)cc2C1=O`, the IC50 came out at 3 nM.
